# Measured values as given in the RNAGym collection of RNA variant scans (doi:10.1002/anie.201605470).
# B1: Osa-1-4 twister ribozyme (parent)
# chain: CCGCCUAACACUGCCAAUGCCGGUCCCAAGCCCGGAUAAAAGUGGAGGGGGCGG
# Variants of: B1
# Assay: self-cleavage, relative activity (ratio to wild type); higher = more cleavage; co-transcriptional
# Summary of the method: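 A DNA template for a 54-nucleotide Oryza sativa twister ribozyme was synthesised with 97 % wild-type base and 1 % of each other base at the 48 positions downstream of the cleavage site. It was transcribed in vitro for 2 h at 37 °C, allowing co-transcriptional self-cleavage, then reverse-transcribed with a template-switching oligonucleotide, PCR-amplified and deep-sequenced. Cleavage status was scored from reads with or without upstream sequence. Relative activity is fraction cleaved normalised to wild type.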
row,Variant,self-cleavage
1,A46U C25U,0.06
2,A46U C25G,0.04
3,A46U C25A,0.03
4,A46U A8C,0.03
5,A46U A8G,0.08
6,A46U A8U,0.07
7,A46C G19U,0.04
8,A46C G19A,0.05
9,A46C G19C,0.02
10,A46C C21G,0.03
11,A46C C21U,0.06
12,A46C C21A,0.06
13,A46U G54U,0.17
14,A46U G54C,0.08
15,A46U G54A,0.08
16,A46C G47C,0.02
17,A46C G47A,0.04
18,A46C G47U,0.04
19,G47A,0.51
20,A46C C33U,0.03
21,A46C C33G,0.02
22,A46C C33A,0.04
23,A46C C15U,0.04
24,A46C C15A,0.03

row,Variant,self-cleavage
1,A46C C15G,0.04
2,A46G U12A,0.05
3,A46G U12G,0.07
4,A46G U12C,0.05
5,A46G C20A,0.09
6,A46G C20G,0.04
7,A46G C20U,0.07
8,A46U A7G,0.07
9,A46U A7U,0.04
10,A46U A7C,0.02
11,A46G U43G,0.12
12,A46G U43C,0.04
13,A46G U43A,0.06
14,A46C U12A,0.05
15,A46C U12C,0.04
16,A46C U12G,0.03
17,A46C C11U,0.05
18,A46G G19A,0.05
19,A46G G19C,0.02
20,A46G G19U,0.04
21,A46G G47C,0.03
22,A46G G47A,0.06
23,A46G G47U,0.06
24,A46G G44C,0.05

row,Variant,self-cleavage
1,A46G G44U,0.07
2,A46G G44A,0.05
3,A46G G53U,0.07
4,A46G G53A,0.07
5,A46G G53C,0.03
6,A46G G13U,0.01
7,A46G G13C,0.02
8,A46G G13A,0.02
9,A46C G34U,0.04
10,A46C G34C,0.05
11,A46C G34A,0.06
12,A46C U43A,0.06
13,A46C U43C,0.05
14,A46C U43G,0.05
15,A46C G23U,0.03
16,A46C G23A,0.04
17,A46C G23C,0.02
18,A46C G44C,0.06
19,A46C G44A,0.05
20,A46C G44U,0.06
21,A46C C20U,0.07
22,A46C C20A,0.04
23,A46C C20G,0.03
24,A46U G19C,0.03

row,Variant,self-cleavage
1,A46U G19A,0.06
2,A46U G19U,0.04
3,A46G G48U,0.02
4,A46G G48A,0.02
5,A46G G48C,0.03
6,A46U C26U,0.06
7,A46U C26G,0.03
8,A46U C26A,0.02
9,A46G G23U,0.03
10,A46G G23C,0.02
11,A46G G23A,0.05
12,A46U G44A,0.07
13,A46U G44C,0.06
14,A46U G44U,0.07
15,A46G G22U,0.06
16,A46G G22C,0.02
17,A46G G22A,0.08
18,A46U C20U,0.1
19,A46U C20G,0.05
20,A46U C20A,0.06
21,A46U,0.08
22,A46G,0.08
23,A46G C15A,0.06
24,A46G C15G,0.04

row,Variant,self-cleavage
1,A46G C15U,0.04
2,A46G C31U,0.05
3,A46G C31G,0.03
4,A46G C31A,0.01
5,A46C G42U,0.02
6,A46C G42C,0.04
7,A46C G42A,0.04
8,A46U G13U,0.01
9,A46U G13C,0.02
10,A46U G13A,0.03
11,A46U G51A,0.09
12,A46U G51C,0.05
13,A46U G51U,0.06
14,G47A G48U,0.04
15,G47A G48A,0.08
16,G47A G48C,0.04
17,A46U G30U,0.02
18,A46U G30C,0.01
19,A46U G30A,0.02
20,A46G C32G,0.07
21,A46G C32A,0.03
22,A46G C32U,0.04
23,A46C G51C,0.04
24,A46C G51A,0.07

row,Variant,self-cleavage
1,A46C G51U,0.05
2,A46U C15U,0.06
3,A46U C15G,0.08
4,A46U C15A,0.05
5,A46U U24G,0.01
6,A46U U24C,0.05
7,A46U U24A,0.04
8,A46C G48U,0.02
9,A46C G48C,0.03
10,A46C G48A,0.04
11,A46U G22A,0.09
12,A46U G22C,0.03
13,A46U G22U,0.06
14,G47A G50A,0.36
15,G47A G50C,0.07
16,G47A G50U,0.09
17,A46G G45C,0.03
18,A46G G45U,0.03
19,A46G G45A,0.06
20,A46C U37C,0.07
21,A46C U37A,0.05
22,A46C U37G,0.09
23,A46G U37C,0.08
24,A46G U37A,0.05

row,Variant,self-cleavage
1,A46G U37G,0.09
2,A46C G30C,0.02
3,A46C G30A,0.01
4,A46C G30U,0.02
5,A46G U18G,0.13
6,A46G U18A,0.06
7,A46G U18C,0.07
8,A46G G34C,0.05
9,A46G G34U,0.05
10,A46G G34A,0.06
11,A46G C26U,0.04
12,A46G C26G,0.02
13,A46G C26A,0.03
14,A46C C32A,0.03
15,A46C C32U,0.04
16,A46C C32G,0.03
17,A46G G42C,0.04
18,A46G G42U,0.04
19,A46G G42A,0.05
20,A46C C26A,0.02
21,A46C C26G,0.02
22,A46C C26U,0.05
23,A46G G54A,0.07
24,A46G G54C,0.06

row,Variant,self-cleavage
1,A46G G54U,0.11
2,A46G C9G,0.07
3,A46G C9U,0.03
4,A46G C9A,0.03
5,A46U G42C,0.06
6,A46U G42A,0.08
7,A46U G42U,0.03
8,A46C G54A,0.09
9,A46C G54U,0.19
10,A46C G54C,0.08
11,A46C G45A,0.05
12,A46C G45U,0.02
13,A46C G45C,0.03
14,A46C C25A,0.03
15,A46C C25G,0.02
16,A46C C25U,0.05
17,A46C C14U,0.03
18,A46C C14G,0.03
19,A46C C14A,0.02
20,A46U C9A,0.02
21,A46U C9G,0.06
22,A46U C9U,0.04
23,A46G G51A,0.05
24,A46G G51U,0.05

row,Variant,self-cleavage
1,A46G G51C,0.04
2,A46G C27U,0.04
3,A46G C27G,0.04
4,A46G C27A,0.05
5,A46G G49C,0.03
6,A46G G49A,0.03
7,A46G G49U,0.03
8,A46G C21G,0.02
9,A46G C21A,0.07
10,A46G C21U,0.09
11,A46C C52G,0.09
12,A46C C52U,0.08
13,A46C C52A,0.07
14,A46U G34C,0.07
15,A46U G34U,0.06
16,A46U G34A,0.06
17,A46C C27U,0.04
18,A46C C27G,0.01
19,A46C C27A,0.03
20,A46U G49U,0.05
21,A46U G49C,0.04
22,A46U G49A,0.04
23,A46U C21G,0.02
24,A46U C21U,0.06

row,Variant,self-cleavage
1,A46U C21A,0.07
2,A46C C31U,0.04
3,A46C C31G,0.02
4,A46C C31A,0.01
5,A46U G45A,0.08
6,A46U G45C,0.04
7,A46U G45U,0.03
8,A46U C52U,0.09
9,A46U C52A,0.1
10,A46U C52G,0.12
11,A46G C25A,0.02
12,A46G C25G,0.02
13,A46G C25U,0.05
14,A46U G53C,0.05
15,A46U G53U,0.09
16,A46U G53A,0.1
17,A46C G22C,0.03
18,A46C G22A,0.06
19,A46C G22U,0.04
20,G47A G49A,0.05
21,G47A G49U,0.04
22,G47A G49C,0.04
23,A46U G48C,0.04
24,A46U G48U,0.03

row,Variant,self-cleavage
1,A46U G48A,0.03
2,A46C U24A,0.02
3,A46C U24G,0.01
4,A46C U24C,0.04
5,A46G C11G,0.04
6,A46G C11U,0.06
7,A46G C11A,0.06
8,A46U G35C,0.05
9,A46U G35A,0.07
10,A46U G35U,0.09
11,A46G G30C,0.01
12,A46G G30U,0.03
13,A46G G30A,0.02
14,A46U U37A,0.05
15,A46U U37G,0.11
16,A46U U37C,0.09
17,A46U C27U,0.06
18,A46U C27A,0.04
19,A46U C27G,0.03
20,A46U G47U,0.05
21,A46U G47A,0.06
22,A46U G47C,0.04
23,A46U U43G,0.07
24,A46U U43C,0.06

row,Variant,self-cleavage
1,A46U U43A,0.08
2,A46C G50U,0.09
3,A46C G50C,0.08
4,A46C G50A,0.1
5,A46C G35A,0.06
6,A46C G35C,0.04
7,A46C G35U,0.05
8,A46U G50C,0.07
9,A46U G50U,0.09
10,A46U G50A,0.08
11,A46G U24C,0.04
12,A46G U24G,0.02
13,A46G U24A,0.04
14,A46C G53A,0.07
15,A46C G53U,0.08
16,A46C G53C,0.04
17,A46U C33U,0.06
18,A46U C33A,0.05
19,A46U C33G,0.03
20,A46U U18A,0.05
21,A46U U18C,0.08
22,A46U U18G,0.09
23,A46G C52U,0.09
24,A46G C52G,0.24

row,Variant,self-cleavage
1,A46G C52A,0.1
2,A46U C11G,0.05
3,A46U C11U,0.08
4,A46U C11A,0.06
5,A46C G13C,0.01
6,A46C G13A,0.02
7,A46C G13U,0.01
8,A46C G49A,0.04
9,A46C G49U,0.04
10,A46C G49C,0.03
11,A46U C32U,0.05
12,A46U C32A,0.03
13,A46U C32G,0.05
14,A46C U18G,0.14
15,A46C U18A,0.06
16,A46C U18C,0.06
17,A46G C14A,0.03
18,A46G C14G,0.04
19,A46G C14U,0.03
20,A46G A8C,0.03
21,A46G A8U,0.03
22,A46G A8G,0.04
23,A46U C31G,0.04
24,A46U C31A,0.02

row,Variant,self-cleavage
1,A46U C31U,0.04
2,A46U U12A,0.07
3,A46U U12G,0.07
4,A46U U12C,0.06
5,A46G C33U,0.06
6,A46G C33A,0.04
7,A46G C33G,0.03
8,A46G G50U,0.06
9,A46G G50A,0.08
10,A46G G50C,0.06
11,A46U G23C,0.02
12,A46U G23A,0.06
13,A46U G23U,0.03
14,A46U C14A,0.03
15,A46U C14U,0.06
16,A46U C14G,0.03
17,A46G G35A,0.07
18,A46G G35U,0.08
19,A46G G35C,0.05
20,A46G A7C,0.02
21,A46G A7G,0.05
22,A46G A7U,0.01
